According to article PMC2802674 (Carcinogenesis, 2009):

Columns and labels:
hepatic DNA = details: rats given 0.5 mmol/kg, 24 h, HPLC/MS/MS; cited from earlier work
male and female rats = details: dose-dependent; cited from earlier work
[1] = tested on: AA8 CHO cells (NER proficient) and UV5 cells (NER deficient); assay: aprt mutant fraction in AA8 and UV5 CHO cells, 8-azaadenine selection; type: cell-based, Chinese hamster; details: absence of human liver S9, 100 μM–1 mM
Method in brief: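 AA8 (NER-proficient) and UV5 (NER-deficient, XPD/ERCC2 defect) CHO cells, neither expressing significant phase I or phase II enzymes, were exposed without human liver S9. Doses were parent alkylanilines at 50 μM–1 mM, or N-hydroxy and aminophenol metabolites at 5–500 μM. Mutant fraction at the heterozygous aprt locus was determined by 8-azaadenine selection.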

bone marrow of male mice = details: oral doses of up to 375 mg/kg/day; cited from earlier work
E.coli K12 = details: host-mediated assay after feeding to mice; cited from earlier work
bladder cancer [2] = details: population-based study, Los Angeles county; cited from earlier work
Escherichia coli = details: cited from earlier work
[3] = tested on: CHO cells that are NER deficient (or proficient) and express mouse P4501A2 plus human aryl sulfotransferase or NAT genes; type: cell-based, Chinese hamster; details: two cell lines both deficient in NER, one expressing CYP1A2 and NAT2, 100 μM –1 mM
Method in brief: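 These are engineered CHO lines, heterozygous at aprt. UV5 (NER-deficient, XPD/ERCC2 defect) transfected with mouse CYP1A2, then human NAT2 or aryl sulfotransferase; NER-proficient counterparts were included. Parent alkylanilines were dosed at 50 μM–1 mM, and N-hydroxy or aminophenol metabolites at 5–500 μM. Mutant fraction was determined by 8-azaadenine selection.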

Drosophila melanogaster = details: feeding or injecting; cited from earlier work
[4] = tested on: recombinant human P450s (1A1, 1A2, 1B1, 2A6 and 2E1); details: five recombinant human P450s tested; unpublished results; cited from earlier work
rat hepatocytes = details: cited from earlier work
tissue DNA = details: C57/BL6 mice, dose ∼1 μmol/kg, accelerator mass spectrometry; cited from earlier work
[5] = tested on: human lymphoblastoid TK6 cells; details: cited from earlier work; for cell death: TK6 cells; for viability: TK6 cells exposed to millimolar concentrations
[6] = tested on: Chinese hamster ovary (CHO) cells; details: with and without exogenous metabolic activation; cited from earlier work
[7] = tested on: mouse L5178Y lymphoma cells; details: with and without exogenous metabolic activation; cited from earlier work
Salmonella typhimurium = details: multiple bacterial strains, presence or absence of exogenous activating systems; cited from earlier work
[8] = tested on: AA8 CHO cells (NER proficient) and UV5 cells (NER deficient); type: cell-based, Chinese hamster; details: for cytotoxicity: AA8 and UV5 cells, absence of human liver S9, 100 μM–1 mM; for influence of NER status on cytotoxicity: UV5 (NER deficient) versus AA8 (NER proficient), absence of human liver S9
Method in brief: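 AA8 (NER-proficient) and UV5 (NER-deficient; induced XPD/ERCC2 defect) CHO lines, neither expressing significant phase I or II enzymes, exposed to parent alkylanilines at 50 μM–1 mM without human liver S9. Viability was scored by trypan blue exclusion 24 h after treatment.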

human liver microsomes = details: unpublished results; cited from earlier work
rat liver microsomes = details: unpublished results; cited from earlier work
humans = details: ref International Agency for Cancer; cited from earlier work
[9] = tested on: CHO cells that are NER deficient (or proficient) and express mouse P4501A2 plus human aryl sulfotransferase or NAT genes; type: cell-based, Chinese hamster; details: for contribution of aryl sulfotransferase relative to NAT2: NER-deficient cells expressing CYP1A2 and either phase II enzyme; for potency in inducing both responses (cytotoxicity and mutagenicity), influence of NER status: cell lines expressing CYP1A2 and NAT2; for cytotoxicity: two cell lines both deficient in NER, one expressing CYP1A2 and NAT2, 100 μM –1 mM
Method in brief: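 CHO lines derived from AA8 via UV5 (NER-deficient through an induced XPD/ERCC2 defect). UV5P3 carries mouse CYP1A2 cDNA and was further transfected with human aryl sulfotransferase (HAST1) or NAT2; NER-proficient counterparts were also used. Exposure to parent alkylanilines at 50 μM–1 mM, or to N-hydroxy or aminophenol metabolites at 5–500 μM. Viability was scored by trypan blue exclusion 24 h after treatment.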

ct-DNA = assay: Effect of Phase II conjugation activity on DNA adduct formation in vitro; type: biochemical; details: human liver S9, 1 μM [14C]amine, 6 h at 37°C, NAT cofactors
[10] = tested on: S9 from human, rat, dog and mouse liver; details: cited from earlier work
Calf thymus DNA = assay: Formation of DNA adducts by [14C]alkylanilines in vitro with human hepatic S9; type: biochemical; details: human S9, 25–1000 nM alkylaniline (Figure 3)
Method in brief: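 Calf thymus DNA (1 mg/ml) was incubated with human hepatic S9 (2 mg/ml) in 50 mM Tris pH 7.4 with NADPH regeneration (1.3 mM NADP+, 3.3 mM glucose-6-phosphate, 3.3 mM MgCl2, 0.1 U G6P dehydrogenase) and [14C]alkylaniline at 25, 100 or 1000 nM. Purified DNA-bound radiolabel was measured by accelerator mass spectrometry, as adducts per 10^8 nucleotides (±SD; N = 4).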

[11] = tested on: HPRT gene of human lymphoblastoid TK6 cells; details: cited from earlier work
[12] = tested on: 12-O-tetradecanoyl phorbol 13-acetate responsive element and nuclear factor-kappaB-binding activity; details: in an ROS-dependent fashion; cited from earlier work
Nrf2 = details: in vivo in mice; cited from earlier work
bladder cancer [13] = details: occupationally exposed workers; cited from earlier work
[14] = rats, urine; cited from earlier work
rats = details: oral administration, hydrochloride salt, ref International Agency for Cancer; cited from earlier work
mice = details: oral administration, hydrochloride salt, ref International Agency for Cancer; cited from earlier work

Compound: Cc1ccc(N)c(C)c1 [2,4-dimethylaniline]
- hepatic DNA adducts (hepatic DNA): < 3.2 adducts per 10^8 normal bases

Compound: Cc1cccc(C)c1N [2,6-DMA, 2,6-dimethylaniline]
- tumour induction (male and female rats): inducing carcinomas and papillary adenomas of the nasal cavity
- mutagenicity [1]: not mutagenic
- hepatic DNA adducts (hepatic DNA): < 3.2 adducts per 10^8 normal bases
- micronuclei (bone marrow of male mice): No increase of micronuclei
- genotoxic effect (E.coli K12): No genotoxic effect
- association with bladder cancer risk (bladder cancer [2]): independently associated with risk for development of bladder cancer
- activity in DNA damage and repair assay (Escherichia coli): nor was it active
- mutagenicity [3]: mutagenic only in cells expressing the metabolizing enzymes
- sex-linked recessive lethal effect (Drosophila melanogaster): nor was feeding or injecting it effective
- N-hydroxylation activity [4]: only 2A6 exhibited N-hydroxylation activity
- unscheduled DNA synthesis (rat hepatocytes): did not induce unscheduled DNA synthesis
- labeling of tissue DNA (tissue DNA): detectable labeling of DNA
- cell death [5]: induced cell death
- genotoxic effects induced [6]: sister chromatid exchange and chromosomal aberrations
- mutation induction [7]: induced mutations
- mutagenicity (Salmonella typhimurium): neither mutagenic
- cytotoxicity [8]: cytotoxic
- influence of NER status on cytotoxicity [8]: enhanced by NER deficiency
- conversion to the corresponding hydroxylamine (human liver microsomes): readily apparent
- conversion to the corresponding hydroxylamine (rat liver microsomes): undetectable activity
- carcinogenicity category (humans): Group 2B
- contribution of aryl sulfotransferase relative to NAT2 [9]: more effective in potentiating cytotoxicity but not mutagenicity
- potency in inducing both responses (cytotoxicity and mutagenicity), influence of NER status [9]: greatly enhanced in the NER-deficient cells
- cytotoxicity [9]: cytotoxic
- decrease of DNA adduct level by promotion of NAT activity (ct-DNA): 78%

Compound: Cc1cc(C)cc(N)c1 [3,5-DMA, 3,5-dimethylaniline]
- mutagenicity [1]: not mutagenic
- association with bladder cancer risk (bladder cancer [2]): independently associated with risk for development of bladder cancer
- mutagenicity [3]: mutagenic only in cells expressing the metabolizing enzymes
- labeling of tissue DNA (tissue DNA): detectable labeling of DNA
- cell death [5]: induced cell death
- cytotoxicity [8]: cytotoxic
- influence of NER status on cytotoxicity [8]: enhanced by NER deficiency
- contribution of aryl sulfotransferase relative to NAT2 [9]: more effective in potentiating cytotoxicity but not mutagenicity
- potency in inducing both responses (cytotoxicity and mutagenicity), influence of NER status [9]: greatly enhanced in the NER-deficient cells
- cytotoxicity [9]: cytotoxic
- enhancement of DNA adduct formation by promotion of NAT activity (ct-DNA): 53%

Compound: CCc1cccc(N)c1 [3-EA, 3-ethylaniline]
- association with bladder cancer risk (bladder cancer [2]): independently associated with risk for development of bladder cancer
- labeling of tissue DNA (tissue DNA): detectable labeling of DNA
- viability [5]: did not cause reduced viability
- decrease of DNA adduct level by promotion of NAT activity (ct-DNA): 28%
- N-hydroxylation rate compared with 3,5-DMA or 2,6-DMA [10]: several times greater
- DNA binding of 3-EA compared with the other two alkylanilines (Calf thymus DNA): nearly identical to ∼6-fold less

Compound: Nc1ccc(-c2ccccc2)cc1 [4-aminobiphenyl, reference compound]
- hepatic DNA adducts (hepatic DNA): ~500 adducts per 10^8 normal bases

Compound: CCc1cccc(NO)c1 [N-hydoxy-3-EA]
- viability [5]: did not cause reduced viability

Compound: Cc1cc(C)cc(NO)c1 [N-hydroxy-3,5-DMA]
- HPRT mutagenicity [11]: mutagenic

Compound: N[C@@H](CCC(=O)N[C@@H](CSc1cc(O)c(SC[C@H](NC(=O)CC[C@H](N)C(=O)O)C(=O)NCC(=O)O)c(SC[C@H](NC(=O)CC[C@H](N)C(=O)O)C(=O)NCC(=O)O)c1O)C(=O)NCC(=O)O)C(=O)O [TGHQ, 2,3,5-tris-(glutathion-S-yl)hydroquinone]
- effect on TRE and NF-kappaB-binding activity [12]: modulates

Compound: CC(=O)Nc1ccc(O)cc1 [acetaminophen]
- Nrf2 nuclear translocation (Nrf2): can initiate nuclear translocation of Nrf2

Compound: Cc1ccccc1N [o-toluidine]
- human carcinogenicity finding (bladder cancer [13]): is indeed a human bladder carcinogen
- production of an N-hydroxylamine in vivo [14]: urinary excretion of N-hydroxy-o-toluidine
- tumour induction (rats): increased the incidence of tumours in multiple organs
- tumour induction (mice): increased incidence of haemangiomas and haemangiosarcomas and hepatocellular carcinomas or adenomas
- carcinogenicity category (humans): Group 1
